Source: PubChem BioAssay (several laboratories)
Cav3 T inh – inhibitors of human Cav3.2 T-type calcium channel | O95180 | Cav3.2-expressing cells, Fluo-4 calcium fluorescence FDSS; hits give low values | B-score at 10 µM | 100,000 compounds, 4% hits | AID 449739;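 active = single-dose well whose peak fluorescence ratio is a statistical outlier from its plate by either plate-standardised score or position-corrected B-score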
E coli WT exp – blocks growth of wild type E. coli BW25113. 98,000 compounds, 0.15% hits. growth inhibition, % at 100 µM. OD600 absorbance;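 active = growth inhibition above about 50% at one test dose, limit read from the data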;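 also: growth measured after 20 h incubation at 37 °C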
Ecoli tolC – E. coli tolC mutant growth inhibition; E. coli BW25113 tolC mutant growth, OD615; growth inhibition, % at 10 µM (by protocol); 65,000 compounds, 2.2% hits;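 active = growth inhibition at or above a cutoff equal to the mean over every tested compound plus 3 SD, cut at about 60% in these data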;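 also: growth measured after 20 h incubation at 37 °C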
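test system = E. coli BW25113 ΔtolC::kan bacteria | medium = LB with kanamycin 50 µg/mL | signal = OD at 615 nm | schedule = 37 °C, 20 h exposure | evaluation = % inhibition of E. coli growth | compound dosing = one dose of 10 µM final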
PostGolgi yeast – growth inhibition of a yeast mutant, post-Golgi transport screen; post-Golgi transport phenotypic cell assay; inhibition, % at 10 µM; 98,000 compounds, 0.9% hits; AID 739;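 also: yeast cells grown in 1536-well plates; yeast grown about 18 h at 30C before absorbance read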
PTK2B oligo ant – Pyk2 (human) oligomerization antagonism; Q293 cells, Pyk2 FERM NanoBiT luminescence; hits give low values; 99,000 compounds, 0.83% hits; AID 1347419; z-score (the deposit names both 25 µM and 10 µM); Q14289;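 active = Z-score of -3 or lower, scaled per plate to the spread of control and sample wells; inactive = z-score above -3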;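 also: negative z-score means lost luminescence so less FERM oligomerization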
PostGolgi ctrl – inhibits growth of the yeast control strain; inhibition, % at 10 µM; efflux-deficient yeast background strain, growth absorbance A615, 16 h; 98,000 compounds, 5% hits
* hit, by the source's call; . = not tested or not shown. Compounds with a hit are over-represented: about 8.7% of the library has one in this group of screens. Rule as the data show it, unless noted: active = inhibition above about 30%; inactive = the rest.

SMILES	Cav3 T inh	E coli WT exp	Ecoli tolC	PostGolgi yeast	PTK2B oligo ant	PostGolgi ctrl
CN(c1ccccc1C(=O)N1CCc2ccccc2C1)S(C)(=O)=O	-0.222	2.0	-6.8	1.7	-0.3	2.5
CC(=O)Nc1ccc(S(=O)(=O)N2CCC(c3nc4ccc(C)cc4[nH]3)CC2)cc1	0.8	-5.0	-5.8	-3.4	-0.95	-0.5
Cn1c(=O)nc2n(Cc3ccccc3)c3cccc(Cl)c3cc-2c1=O	.	.	.	.	0.53	.
O=C(Cc1ccccc1F)Nc1nc(-c2cccs2)cs1	-9.64*	-1.0	91.2*	9.6	-1.31	5.6
O=C(CCCSc1nc2ccccc2[nH]1)N1CCN(c2ccccc2)CC1	-1	13.0	37.0	-9.0	-0.04	-0.1
CCCCCN=Cc1c(C)[nH]n(-c2nc3ccccc3s2)c1=O	0.486	5.0	15.8	16.9	-0.25	2.9
Cc1ccc(C2(C)NC(=O)N(CC(=O)Nc3cc(C)on3)C2=O)cc1 (configuration not stated)	-0.0196	6.0	.	-1.4	2.17	30.8*
N#CC1=C(N)N(c2ccccc2)C(c2cccc([N+](=O)[O-])c2)C1(C#N)C#N (configuration not stated)	-6.64*	0.0	.	6.1	-0.87	1.5
Cn1c(CNc2ccc(Cl)cc2)nnc1SCc1ccccc1	-2.33	11.0	19.2	105.3*	-0.46	95.9*
CCC(c1nnnn1Cc1ccco1)N(CCN1CCOCC1)Cc1cc2cc(C)ccc2[nH]c1=O (configuration not stated)	.	8.0	-2.3	0.5	1.03	1.3
CCOc1ccccc1-c1nc(-c2cc3ccc(C)cc3[nH]c2=O)no1	-2.53	-14.0	-0.8	-7.7	-2.97	30.8*
CCN(CC)c1ncnc2sc(C(=O)N3CCN(c4ccccc4)CC3)c(C)c12	-0.215	1.0	25.2	9.0	1.67	17.1
Cc1cc2cc(CN(CCN3CCOCC3)C(=O)Nc3ccccc3F)c(=O)[nH]c2cc1C	0.414	3.0	19.3	18.0	0.47	0.3
CCOC(=O)c1c(C)c(C(=O)N(C)C2CCCCC2)c(C)n1C	.	-5.0	6.1	2.8	0.91	10.3
CCOC(=O)Cn1c(=S)[nH]c2c(oc3ccc(Cl)cc32)c1=O	0.518	-6.0	.	-8.8	1.62	24.4
O=C1CCCN1CCCNc1ncnc2c1cnn2-c1ccc(Cl)cc1	0.00251	1.0	9.3	-3.2	.	37.7*
COCC(=O)Nc1cc(C(=O)Nc2cccc(C)c2C)ccc1Cl	0.247	2.0	.	-9.5	1.01	6.6
O=C(CN(C1CCCCC1)S(=O)(=O)c1ccc(F)cc1)NCCCO	-0.000127	-3.0	3.0	6.3	0.93	5.5
COc1ccc(S(=O)(=O)N2CCCN(CCC(=O)Nc3cccc(C(F)(F)F)c3)CC2)cc1	-4.59*	0.0	36.5	-5.4	0.55	10.3
COc1ccccc1/C=C1\S/C(=N/NC(=O)c2cccc(Br)c2)NC1=O	-4.24*	2.0	.	0.9	0.06	6.0
CCOC(=O)c1[nH]c2ccc(OC)cc2c1NC(=O)CCN1CCc2ccccc2C1	-0.105	2.0	7.0	8.4	-0.02	32.0*
Cc1ccc(C2CC(C(F)(F)F)n3nc(C(=O)NCc4ccco4)cc3N2)cc1 (configuration not stated)	.	1.0	6.1	-2.4	0.96	32.1*
COc1ccc(-n2nc(C(=O)NCC(=O)NCc3ccc(F)cc3)c3ccccc3c2=O)c(OC)c1	0.59	-6.0	.	4.4	0.63	10.9
Cc1cc(C)nc(SCc2nnc(SCC(=O)Nc3nccs3)n2Cc2ccco2)n1	-0.375	0.0	8.3	2.1	-1.18	7.1
CCCNC(=O)C1CNc2ccccc2O1 (configuration not stated)	-0.438	-4.0	.	-7.4	1.32	-2.6
SMILES	Cav3 T inh	E coli WT exp	Ecoli tolC	PostGolgi yeast	PTK2B oligo ant	PostGolgi ctrl
CCCCCCOC(=O)Sc1nc2ccccc2o1	0.403	2.0	9.3	33.7*	0.52	9.3
CN(C)c1ccnc(-n2cccc2/C=N/OCc2cccc(F)c2)c1C#N	0.244	-14.0	.	-4.6	0.03	7.6
COC(=O)CCn1nnc(-c2ccc(C(C)C)cc2)n1	-5.43*	7.0	-10.3	-10.0	1.71	9.5
O=C(Cn1cnc2ccccc21)N/N=C/c1ccccn1	.	-3.0	.	2.1	0.78	22.6
CC(C(=O)N/N=C/c1ccc(N(C)C)c(Br)c1)N(c1ccccc1)S(C)(=O)=O (configuration not stated)	-5.97*	2.0	.	-16.4	-2	2.7
Cc1ccc(S(=O)(=O)N2CCN(Cc3ccccc3C(F)(F)F)CC2)cc1	.	33.0	49.8	0.9	0.06	20.2
COc1cc(OC)cc(C(=O)N(Cc2nc(-c3cccc(C)c3)no2)C(C)C)c1	-6.71*	-10.0	66.6*	-5.2	-1.11	9.7
COc1ccc2oc(=O)c(-c3nnc(NCc4ccco4)s3)cc2c1	-1.51	-12.0	9.1	39.8*	1.11	-3.2
C=CCOC(=O)C1=C[C@@H](c2ccc(C(F)(F)F)cc2)C[C@@H](OCc2ccc(CO)cc2)O1	-0.651	.	.	.	.	.
COc1ccc(-n2nc([N+](=O)[O-])c(=NCCc3ccc(Cl)cc3)n2O)cc1	.	-3.0	.	2.8	-0.58	40.3*
CC(=O)Nc1ccc(S(=O)(=O)NCC(C)NS(=O)(=O)c2ccc(NC(C)=O)cc2)cc1 (configuration not stated)	-0.0418	-3.0	-9.5	-9.5	-0.62	37.3*
CCCCN(CCCC)S(=O)(=O)c1ccc(NC(=O)c2cccs2)cc1	-0.784	-16.0	.	2.0	-3.16*	6.6
Cc1cc(NC(=O)CCC(=O)N(c2ccc(F)cc2)C2(C(=O)NC3CCCCC3)CCCC2)no1	-3.67*	9.0	31.0	6.0	-1.17	39.3*
Cc1ccc(N(C(=O)C2CCCC2)C2C=CS(=O)(=O)C2)cc1C (configuration not stated)	0.264	-1.0	-10.9	-4.3	-0.49	-1.4
CCCN(c1nc(C)cc(OC)n1)S(=O)(=O)c1ccccc1	-4.75*	1.0	16.9	-4.7	-0.86	24.0
CC1(c2nnc(-c3cccc(Cl)c3)o2)CC(c2ccccc2)=NO1 (configuration not stated)	0.391	.	.	.	.	.
COc1ccc(-c2onc(C)c2-c2ccc(C(=O)OC(C)C)o2)c(O)c1	-5.23*	-3.0	100.0*	-0.5	-2.39	37.4*
Cc1ccc(C(=O)O)cc1NC(=S)NC(=O)C(c1ccccc1)c1ccccc1	-0.5	6.0	.	-0.6	-1.52	3.8
Cc1c(NC(=O)C(C)NCC2CCCO2)c(=O)n(-c2ccccc2)n1C (configuration not stated)	0.198	2.0	.	-4.1	1.07	5.4
CCOC(=O)N1CCC(NC(=O)c2cc(C(=O)NCC(OC)OC)ccc2CO)CC1	0.254	7.0	.	-2.3	0.82	1.1
C=CCc1ccc(OCCOCCOc2ccc(C)cc2[N+](=O)[O-])c(OC)c1	-5.45*	-4.0	.	-3.8	-0.28	10.5
CC(C)NC(=O)CSc1nnc(-c2ccncc2)n1-c1ccccc1	0.0331	-4.0	.	1.1	0.31	13.6
O=C(O)C1C2C=CC(C2)C1C(=O)NC(c1ccccc1)c1ccccc1 (configuration not stated)	0.0531	12.0	.	1.4	-0.1	13.7
O=C1N=C(N2CCOCC2)S/C1=C/c1cccs1	-0.677	5.0	.	9.3	0.31	13.0
CN(C)S(=O)(=O)NC(c1ccccc1)c1ccccc1	-0.00555	2.0	2.6	1.2	-1.08	13.5
Cc1ccc(C)c(-c2cc(C(=O)NCc3cccs3)c3ccccc3n2)c1	-1.15	-12.0	.	-15.6	-1.08	8.6
CCOC(=O)C1=C(C)NC(=O)NC1C(C)C (configuration not stated)	1.47	.	.	.	.	.
